These results are taken from ChEMBL document CHEMBL1221371, “Norterpenoids and related peroxides from the formosan marine sponge Negombata corticata” (J Nat Prod, 2010).

One experiment deals with MDA-MB-231. Description: Cytotoxicity against human MDA-MB-231 cells by MTT assay. The format is functional, cell-based. Summed up: (§1)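 Human cancer cell lines were obtained from ATCC. Viability was read colorimetrically by MTT reduction, with doxorubicin as the positive control. IC50 values were derived in µM.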
On the technique in general: Tetrazolium assays rely on reduction of a dye to a coloured formazan, in cell work by metabolically active cells.

The test system of the next experiment is MCF7. Description: Cytotoxicity against human MCF7 cells by MTT assay. In kind it is functional, cell-based. Summed up: as §1
The test system of a further experiment is HepG2. Put plainly: Cytotoxicity against human HepG2 cells by MTT assay. In kind it is functional, cell-based. Summed up: as §1
Experiment [1] can be described thus: Cytotoxicity against human Hep3B cells by MTT assay. The format is functional, cell-based, Hep 3B2. Summed up:
as §1

A further experiment has as its system A549. Description: Cytotoxicity against human A549 cells by MTT assay. The format is functional, cell-based. Summed up: as §1

On to `CC(=O)CCCC(C)(C)C(=O)CCC(C)=O`, for which the half-inhibitory concentration (IC50) (in the experiment with MDA-MB-231; in the experiment with MCF7; in the experiment on HepG2; in experiment [1]; with A549) was above 50 µM throughout.

Take `COC(=O)[C@@H](C)[C@@H]1CC[C@](C)(CCC(=O)C(C)(C)CCCC(C)=O)OO1` [DIACARPEROXIDE B]: the IC50 (in the experiment with MDA-MB-231; in the experiment with MCF7; with HepG2; in experiment [1]; in the experiment on A549) was 11.9 µM throughout.

For `COc1cccc2c1C(=O)c1c(O)c3c(c(O)c1C2=O)C[C@@](O)(C(=O)CO)C[C@@H]3O[C@H]1C[C@H](N)[C@H](O)[C@H](C)O1` [DOXORUBICIN], the IC50 (commonly the concentration that inhibits the measured activity by half) in the experiment on MDA-MB-231 stood at 0.24 µM; in the experiment with HepG2, 0.19 µM; in experiment [1], 0.14 µM.

`C=C1CCCC(C)(C)C1CC[C@@]1(C)CC[C@H]([C@@H](C)C(=O)O)OO1` (stereo partly drawn) [NAPAPUIN B]: the IC50 in the experiment with MDA-MB-231 was 0.3 µM; in the experiment with MCF7 it was 5.9 µM; with HepG2, 0.9 µM; in experiment [1], 41.3 µM; with A549, 0.6 µM.

With `C=C1CCCC(C)(C)C1CC[C@@](C)(O)CC[C@@H](O)[C@@H](C)C(=O)OC` (stereo partly drawn) [NEGOMBATODIOL], the IC50 (in the experiment on MDA-MB-231; with MCF7; in the experiment on HepG2; in experiment [1]; with A549) was above 50 µM in each case.

Turning to `C=C1CCCC(C)(C)C1CC[C@]1(C)CCC(=O)O1` (stereo partly drawn) [NEGOMBATOLACTONE], the IC50 (in the experiment with MDA-MB-231; with MCF7; in the experiment on HepG2; in experiment [1]; with A549) was above 50 µM each time.

Regarding `C/C(=C\CC[C@]1(C)CC[C@H]([C@@H](C)C(=O)O)OO1)CCC12OC1(C)CCCC2(C)C` (stereo partly drawn) [NEGOMBATOPEROXIDE A], the IC50 (with MDA-MB-231; in the experiment with MCF7; in the experiment with HepG2; in experiment [1]; in the experiment on A549) was above 50 µM in each case.

Regarding `CC(=O)/C=C/C[C@]1(C)CC[C@H]([C@@H](C)C(=O)O)OO1` [NEGOMBATOPEROXIDE B], the half-inhibitory concentration (IC50) (in the experiment with MDA-MB-231; with MCF7; with HepG2; in experiment [1]; in the experiment on A549) was above 50 µM in each case.

Take `C[C@@H](C(=O)O)[C@H]1CC[C@@](C)(C/C=C/C2(C)CCC(=O)O2)OO1` (stereo partly drawn) [NEGOMBATOPEROXIDE C/D]: the IC50 (with MDA-MB-231; with MCF7; in the experiment with HepG2; in experiment [1]; in the experiment with A549) was above 50 µM throughout.

With `C=C1CCCC(C)(C)C1CC[C@]1(C)CC[C@H]([C@@H](C)C(=O)OC)OO1` (stereo partly drawn) [NUAPAPUIN B], the half-maximal inhibitory concentration (IC50) with MDA-MB-231 turned out to be 3.5 µM; in the experiment with MCF7, 38.5 µM; in the experiment on HepG2 it was 2.9 µM; in experiment [1] it was 23.7 µM; with A549, 5.38 µM.
